Most compounds without a hit are left out; they make up all but 2.5% or so of the library.
TCR-CD3 inh – inhibitors of human TCR-CD3 interaction, primary screen, biochemical, fluorescence, TAMRA-labeled TCR probe; AID 651800, 2012; inhibition, % at 9.4 µM; T-cell receptor (TCR); 360,000 tested, 0.37% active;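 further: recombinant mutant TCR 2C K166C tagged with TAMRA read by polarization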
HTRA1 inhibitor – HTRA1 serine protease inhibitors, primary screen, biochemical, fluorescence polarization, HTS. recombinant HTRA1, FP-rhodamine activity-based probe. inhibition, % at 5.96 µM. 340,000 tested, 0.5% active. AID 504803, 2011; in the data active means inhibition above about 36%
mABHD4 FP – ABHD4 inhibitors, primary screen, biochemical, fluorescence polarization, mouse; (Lyso)-N-acylphosphatidylethanolamine lipase (Mus musculus), Q8VD66; purified mABHD4, FP-Rh probe fluorescence polarization; inhibition, % at 8.92 µM; 370,000 tested, 0.54% active; AID 720543, 2013;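 active means inhibition exceeding the mean over every tested compound plus 3 SD, cut at about 30% in these data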
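Doses – 8.92 µM, single dose · Material – wild-type mouse ABHD4 protein · Replication – single well per compound (singlicate) · Measure – percent inhibition of probe binding, normalized to plate controls · Schedule – 45 min compound pre-incubation plus 60 min probe step, 25 °C · Detection – fluorescence polarization with parallel and perpendicular emission, 525/598 nm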
PRMT1 FP inh – PRMT1 methyltransferase inhibitors, primary screen, biochemical, fluorescence polarization; Protein arginine N-methyltransferase 1 (Homo sapiens), Q99873; recombinant PRMT1, activity-based probe fluorescence polarization; inhibition, % at 2.79 µM; 370,000 tested, 1.3% active;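 active means inhibition above about 21% made by adding two undisclosed values, limit read from the data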
SIAE primary – human SIAE inhibitors, primary screen, biochemical, fluorescence polarization, FP-Rh probe, 1536-well HTS; SIAE FP-Rh probe binding; AID 1053197, 2014; 370,000 tested, 0.69% active; Sialate O-acetylesterase (Homo sapiens), Q9HAT2; inhibition, % at 9.66 µM;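 active means inhibition above a cutoff: mean of compounds within the control limits plus 3 SD of those, cut at about 17% in these data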
Target sequence (Q9HAT2 whole entry, looked up): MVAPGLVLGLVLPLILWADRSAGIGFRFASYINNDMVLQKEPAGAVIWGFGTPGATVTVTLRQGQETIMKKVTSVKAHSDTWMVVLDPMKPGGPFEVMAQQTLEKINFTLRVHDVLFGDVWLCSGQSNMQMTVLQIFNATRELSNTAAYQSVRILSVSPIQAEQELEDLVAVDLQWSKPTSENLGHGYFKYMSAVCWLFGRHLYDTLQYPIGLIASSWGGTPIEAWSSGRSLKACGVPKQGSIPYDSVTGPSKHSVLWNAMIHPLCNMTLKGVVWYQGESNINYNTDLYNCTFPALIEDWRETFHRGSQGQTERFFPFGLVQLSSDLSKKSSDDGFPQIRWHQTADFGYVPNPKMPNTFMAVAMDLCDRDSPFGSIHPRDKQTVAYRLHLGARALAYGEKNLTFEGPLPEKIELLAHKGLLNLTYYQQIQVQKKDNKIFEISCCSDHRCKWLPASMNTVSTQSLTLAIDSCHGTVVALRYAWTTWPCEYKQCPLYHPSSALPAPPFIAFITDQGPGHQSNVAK
BSA probe FL – compounds interfering with TAMRA-BSA probe, counter-screen for TCR-CD3 interaction inhibitor project, biochemical, fluorescence, TAMRA-labeled BSA; shares compounds with TCR-CD3 inh; TAMRA-labeled BSA probe fluorescence counterscreen; inhibition, % at 9.4 µM; 1,200 tested, 10% active; AID 652035, 2013; in the data active means inhibition above about 23%
TCR-CD3 inh conf – TCR-CD3 interaction inhibitors, retest, confirmation, biochemical, fluorescence, TAMRA-labeled TCR probe; 1,200 tested, 48% active; inhibition, % at 9.4 µM; shares compounds with TCR-CD3 inh; TAMRA-labeled TCR probe fluorescence binding assay; AID 652036, 2013
Of the large screens only hits and unclear results are named; the others gave an inactive call (follow-up assays come after a bar, where shown). Unless noted, no stated cut-off is given here; in the data, active means inhibition above about 19%; inactive means the rest.

Cc1cc2cc(CNC(=O)c3ccc(S(=O)(=O)N4CCCCC4)cc3)ccc2[nH]1	TCR-CD3 inh 20 | BSA probe FL inactive | TCR-CD3 inh conf inactive
O=C(CCl)NNC(=O)c1c(O)c2ccccc2[nH]c1=O	TCR-CD3 inh 66 | BSA probe FL inactive | TCR-CD3 inh conf 50
O=C(CC1CCCC1)NNC(=O)c1ccccc1O	TCR-CD3 inh 29 | BSA probe FL inactive | TCR-CD3 inh conf 23
O=c1c(OC2OC(CO)C(O)C(O)C2OC2OC(CO)C(O)C(O)C2O)c(-c2ccc(O)cc2)oc2cc(O)cc(O)c12 (stereo unspecified)	TCR-CD3 inh 23 | BSA probe FL inactive | TCR-CD3 inh conf inactive
Cc1cc2cc(CNC(=O)c3cccc([N+](=O)[O-])c3)ccc2n1C	TCR-CD3 inh 26 | BSA probe FL inactive | TCR-CD3 inh conf inactive
CCOC(=O)[C@@]12CCCC3=C1N(CCC3)C(=O)[C@H]2CC(=O)NCc1cccc2ccccc12	none (no result: TCR-CD3 inh, HTRA1 inhibitor)
O=C(c1cc(Cl)cc(Cl)c1)N1CC[C@H]2[C@H](CCCN2Cc2ccccc2)C1	none (no result: TCR-CD3 inh, HTRA1 inhibitor)
CN1C(=O)C[C@@](C#N)(C(=O)N2CCOCC2)[C@H]1c1ccccc1	none (no result: TCR-CD3 inh, HTRA1 inhibitor)
CCOc1ccc(-n2c(SC/C=C/c3ccccc3)nnc2-c2ccco2)cc1	none (no result: TCR-CD3 inh, HTRA1 inhibitor)
O=C(CCNC(=O)c1ccccc1Cl)NNC(=O)c1ccccc1O	TCR-CD3 inh 23 | BSA probe FL inactive | TCR-CD3 inh conf inactive
Cc1cc2cc(CNC(=O)c3ccc(S(=O)(=O)N4CCOCC4)cc3)ccc2n1C	TCR-CD3 inh 48 | BSA probe FL inactive | TCR-CD3 inh conf inactive
COc1ccc(N(CC(=O)Nc2ccc(F)c(F)c2)S(=O)(=O)c2c(C)n[nH]c2C)cc1	TCR-CD3 inh 28 | BSA probe FL inactive | TCR-CD3 inh conf inactive
COc1ccccc1N(C)S(=O)(=O)c1ccc(Cl)c(C(=O)NNC(=O)c2ccccc2O)c1	TCR-CD3 inh 32 | BSA probe FL inactive | TCR-CD3 inh conf 25
CN(CC(=O)Nc1ccc(F)cc1)C(=O)COC(=O)c1ccc(=O)n(Cc2ccccc2)n1	TCR-CD3 inh 87, PRMT1 FP inh 136 | BSA probe FL inactive | TCR-CD3 inh conf inactive
Cc1ccccc1NS(=O)(=O)c1ccc(C(=O)NCC2(N3CCOCC3)CCCCC2)cc1	TCR-CD3 inh 27 | BSA probe FL inactive | TCR-CD3 inh conf inactive
CC(OC(=O)c1cccc(Cl)c1)C(=O)NC1CCCCC1C (stereo unspecified)	none
COc1ccc(OCCC(=O)OCC(=O)NCc2ccco2)cc1	none
CCOC(=O)N(C)C[C@H]1OCc2cn(nn2)CCCC(=O)N([C@@H](C)CO)C[C@@H]1C	none (no result: HTRA1 inhibitor)
CCOc1ccc(C(=O)Nc2cc(-c3nc4ccccc4[nH]3)ccc2Cl)cc1[N+](=O)[O-]	TCR-CD3 inh 25 | BSA probe FL inactive | TCR-CD3 inh conf 40
Cn1c(=O)c(C(=O)NNC(=O)c2ccccc2F)c(O)c2ccccc21	TCR-CD3 inh 33 | BSA probe FL inactive | TCR-CD3 inh conf 28
C[C@H](NC(=O)c1nc[nH]c1C(=O)N[C@@H](CCCCNC(=O)OC(C)(C)C)C(=O)OC(C)(C)C)C(=O)OCc1ccccc1	TCR-CD3 inh 27 | BSA probe FL inactive | TCR-CD3 inh conf inactive
COCCCNC(=O)C[C@H]1C[C@@]2(C(=O)OC)C(=C[C@H](C(C)C)O[C@@H]2C2CC2)N(CCC2=CCCCC2)C1=O	none (no result: TCR-CD3 inh, HTRA1 inhibitor)
COc1ccc(-c2oc3c(OC)c(OC)c(OC)c(O)c3c(=O)c2OC)cc1OC	none
CCCCN(C(=O)c1cccc(-n2cccc2)c1)c1c(N)n(CCC)c(=O)[nH]c1=O	none
COCCNc1oc(-c2ccc(Cl)cc2)nc1C#N	TCR-CD3 inh 19 | BSA probe FL inactive | TCR-CD3 inh conf inactive
O=C(CCc1ccccc1)c1ccc2c(c1)OCCCO2	none
Cc1c(C)n(Cc2ccc(-c3ccccc3C(=O)O)cc2)c2ccc(C(=O)N[C@@H](C)c3ccc([N+](=O)[O-])cc3)cc12	none (no result: TCR-CD3 inh, HTRA1 inhibitor)
Cc1ccc(S(=O)(=O)NC2=C(N3CCN(Cc4ccccc4)CC3)C(=O)c3ccccc3C2=O)cc1	none
COc1ccc(Cn2cc(CN3[C@H](CC(C)C)COc4cc(Br)ccc4S3(=O)=O)nn2)cc1	none (no result: TCR-CD3 inh, HTRA1 inhibitor)
O=C(Cc1ccccc1)N/N=C/c1cc(Br)cc(Cl)c1O	TCR-CD3 inh 30 | BSA probe FL inactive | TCR-CD3 inh conf inactive
O=C1CC(=O)NC(SCC(=O)Nc2ccccc2[N+](=O)[O-])=N1	TCR-CD3 inh 26, PRMT1 FP inh 28 | BSA probe FL inactive | TCR-CD3 inh conf inactive
NNC(=O)c1nc[nH]c1C(=O)Nc1ccccc1[N+](=O)[O-]	TCR-CD3 inh 30 | BSA probe FL inactive | TCR-CD3 inh conf inactive
CC(=O)c1cc(-c2ccc3c(c2)OCO3)c(=O)n2c1CCC2	none (no result: TCR-CD3 inh, HTRA1 inhibitor)
CCc1c(Cc2cccc(F)c2)ncn1CCc1ccccc1OC	none (no result: HTRA1 inhibitor)
Cc1nc(N)sc1-c1csc(Nc2ncccn2)n1	TCR-CD3 inh 20 | BSA probe FL inactive | TCR-CD3 inh conf 20
O=C(NNC(=O)c1c(O)c2ccccc2[nH]c1=O)c1ccccc1Br	TCR-CD3 inh 27 | BSA probe FL inactive | TCR-CD3 inh conf inactive
COc1ccccc1N(C)S(=O)(=O)c1ccc(C(=O)NNC(=O)c2ccccc2O)cc1	TCR-CD3 inh 23 | BSA probe FL inactive | TCR-CD3 inh conf 24
C[C@@H]1ON(C)[C@H]2C[C@H]3c4cc(-c5cccc(Cl)c5)ccc4CCN3C[C@@H]12	none (no result: HTRA1 inhibitor)
COc1ccccc1/C=N/NC(=O)c1ccc(N(C)S(=O)(=O)c2ccccc2)cc1	TCR-CD3 inh 23 | BSA probe FL inactive | TCR-CD3 inh conf inactive
O=C(OCc1ccccc1)C1CCCN1C(=O)c1cccs1 (stereo unspecified)	none
COC(=O)Cc1csc(Nc2ccc(Cl)cc2)n1	none
C[C@H](CO)N1C[C@H](C)[C@@H](CN(C)C(=O)Nc2ccc(C(C)(C)C)cc2)OCc2cn(nn2)CCCC1=O	none (no result: HTRA1 inhibitor)
Cc1cccc(C)c1NC(=O)Cn1nnc(-c2ccncc2)n1	none (no result: TCR-CD3 inh, HTRA1 inhibitor)
O=C1CCC[C@H]2C[C@H](NCc3ccco3)CC[C@]23CCCN13	none (no result: TCR-CD3 inh, HTRA1 inhibitor)
Cc1cc(C)cc(NC(=O)C(OC(=O)c2ccc(NC(=O)CC#N)cc2)c2ccccc2)c1 (stereo unspecified)	TCR-CD3 inh 27 | BSA probe FL inactive | TCR-CD3 inh conf inactive
Nc1c(C(=O)N2CCN(c3ccccc3)CC2)nnn1Cc1ccc(Cl)cc1	none (no result: TCR-CD3 inh, HTRA1 inhibitor)

Screens as filed in PubChem BioAssay.
